Test results taken from ChEMBL document CHEMBL1955726, “Novel Rho kinase inhibitors with anti-inflammatory and vasodilatory activities” (J Pharmacol Exp Ther, 2007).
Calls of active or inactive are those of the source. The calls are words filed in the database; no cut-off is given here.

Columns and labels:
[1] = target: T1, Inhibitor of nuclear factor kappa-B kinase subunit beta (Homo sapiens, UniProt O14920); test: Inhibition of IKK2
T1 sequence (O14920 whole entry): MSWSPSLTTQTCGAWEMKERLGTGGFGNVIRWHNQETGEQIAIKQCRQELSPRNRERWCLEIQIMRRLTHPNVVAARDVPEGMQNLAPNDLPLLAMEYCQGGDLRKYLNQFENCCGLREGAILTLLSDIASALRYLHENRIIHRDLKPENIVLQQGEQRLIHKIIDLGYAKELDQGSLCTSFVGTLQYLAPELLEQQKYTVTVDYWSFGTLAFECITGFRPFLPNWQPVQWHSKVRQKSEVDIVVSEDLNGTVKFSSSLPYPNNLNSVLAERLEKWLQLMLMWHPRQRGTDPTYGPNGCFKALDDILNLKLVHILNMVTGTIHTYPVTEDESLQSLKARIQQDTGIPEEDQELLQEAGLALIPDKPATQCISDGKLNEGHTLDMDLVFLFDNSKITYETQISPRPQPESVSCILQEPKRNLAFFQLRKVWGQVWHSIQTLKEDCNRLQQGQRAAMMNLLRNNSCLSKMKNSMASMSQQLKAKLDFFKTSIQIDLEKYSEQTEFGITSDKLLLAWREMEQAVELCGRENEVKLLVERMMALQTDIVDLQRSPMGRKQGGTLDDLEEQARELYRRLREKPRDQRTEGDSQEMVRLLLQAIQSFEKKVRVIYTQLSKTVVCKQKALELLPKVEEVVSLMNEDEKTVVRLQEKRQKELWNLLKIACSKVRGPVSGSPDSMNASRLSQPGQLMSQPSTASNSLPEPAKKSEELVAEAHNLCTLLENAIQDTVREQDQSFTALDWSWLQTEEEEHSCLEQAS

[2] = target: Ribosomal protein S6 kinase alpha-1 (Homo sapiens, UniProt Q15418); test: Inhibition of RSK1
Chain of Ribosomal protein S6 kinase alpha-1 (Q15418 whole entry): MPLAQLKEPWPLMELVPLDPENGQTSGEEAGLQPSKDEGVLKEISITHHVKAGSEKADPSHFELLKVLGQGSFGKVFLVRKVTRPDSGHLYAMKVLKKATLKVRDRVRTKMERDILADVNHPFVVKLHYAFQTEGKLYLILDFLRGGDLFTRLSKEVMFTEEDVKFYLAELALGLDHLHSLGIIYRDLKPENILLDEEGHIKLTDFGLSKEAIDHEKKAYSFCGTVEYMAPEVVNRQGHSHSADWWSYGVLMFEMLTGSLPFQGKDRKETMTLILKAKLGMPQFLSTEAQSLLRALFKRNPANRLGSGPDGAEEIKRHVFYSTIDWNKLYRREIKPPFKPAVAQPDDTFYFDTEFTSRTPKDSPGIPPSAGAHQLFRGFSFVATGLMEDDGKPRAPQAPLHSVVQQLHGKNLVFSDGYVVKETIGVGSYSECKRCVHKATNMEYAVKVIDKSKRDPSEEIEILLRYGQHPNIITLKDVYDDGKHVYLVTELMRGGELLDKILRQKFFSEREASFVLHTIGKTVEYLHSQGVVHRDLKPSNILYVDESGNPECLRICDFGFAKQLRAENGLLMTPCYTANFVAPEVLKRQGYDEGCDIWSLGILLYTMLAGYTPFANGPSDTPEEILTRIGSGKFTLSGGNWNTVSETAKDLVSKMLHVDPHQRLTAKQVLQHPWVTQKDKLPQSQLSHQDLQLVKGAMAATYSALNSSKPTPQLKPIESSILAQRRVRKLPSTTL

[3] = target: Cyclin-dependent kinase 2 (Homo sapiens, UniProt P24941); test: Inhibition of CDK2
[4] = tested on: Rattus norvegicus; test: Cardiovascular activity in DOCA salt treated rat assessed as increase in heart rate at 1 mg/kg, po; format: ADME, organism-based; design: dose 1 mg/kg, route oral; settings: in vivo
Method in brief: (§1)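 Compound given by oral gavage: 0.3, 1 and 3 mg/kg to spontaneously hypertensive rats, and 1 mg/kg to DOCA salt-treated hypertensive rats. A vehicle group was run alongside. Heart rate and blood pressure were recorded from immediately after dosing as 10-s averages every 5 min. There were 4-6 animals per dose (5 per group in the legend), and the change was taken from each group's baseline.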

[5] = target: RAC-beta serine/threonine-protein kinase (Homo sapiens, UniProt P31751); test: Inhibition of AKT2
[6] = target: Mitogen-activated protein kinase 10 (Homo sapiens, UniProt P53779); test: Inhibition of JNK3
[7] = target: RAC-alpha serine/threonine-protein kinase (Homo sapiens, UniProt P31749); test: Inhibition of AKT1
[8] = tested on: Rattus norvegicus; test: Cardiovascular activity in spontaneously hypertensive rat assessed as increase in heart rate at 0.3 to 3 mg/kg, po; format: ADME, organism-based; design: dose 0.3-3 mg/kg, route oral; settings: in vivo; method in brief: as §1
[9] = tested on: Rattus norvegicus; test: Antihypertensive activity in normotensive Sprague-Dawley rat assessed as reduction of blood pressure at 1 mg/kg, po after 2 hrs; format: functional
[10] = tested on: Rattus norvegicus; test: Antihypertensive activity in rat assessed as reduction of DOCA salt-induced blood pressure at 1 mg/kg, po after 2 hrs; format: functional
[11] = target: Serine/threonine-protein kinase PLK1 (Homo sapiens, UniProt P53350); test: Inhibition of PLK
Chain of Serine/threonine-protein kinase PLK1 (P53350 whole entry): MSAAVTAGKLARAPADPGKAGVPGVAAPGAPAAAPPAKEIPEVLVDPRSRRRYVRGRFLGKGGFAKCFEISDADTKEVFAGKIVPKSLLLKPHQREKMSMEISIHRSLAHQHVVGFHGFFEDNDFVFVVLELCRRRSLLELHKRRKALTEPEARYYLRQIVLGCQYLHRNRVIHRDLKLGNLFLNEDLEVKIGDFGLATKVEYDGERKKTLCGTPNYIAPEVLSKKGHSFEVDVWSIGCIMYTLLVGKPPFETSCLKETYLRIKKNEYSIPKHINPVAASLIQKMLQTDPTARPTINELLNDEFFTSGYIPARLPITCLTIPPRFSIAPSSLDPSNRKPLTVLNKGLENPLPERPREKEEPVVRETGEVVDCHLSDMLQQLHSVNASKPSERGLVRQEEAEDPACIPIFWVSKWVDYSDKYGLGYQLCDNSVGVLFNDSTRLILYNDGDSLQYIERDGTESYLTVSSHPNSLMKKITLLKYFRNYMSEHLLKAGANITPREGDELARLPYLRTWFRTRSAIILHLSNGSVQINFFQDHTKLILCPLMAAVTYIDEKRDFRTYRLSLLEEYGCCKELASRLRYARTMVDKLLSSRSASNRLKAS

[12] = target: Glycogen synthase kinase-3 alpha (Homo sapiens, UniProt P49840); test: Inhibition of GSK3alpha
Chain of Glycogen synthase kinase-3 alpha (P49840 whole entry): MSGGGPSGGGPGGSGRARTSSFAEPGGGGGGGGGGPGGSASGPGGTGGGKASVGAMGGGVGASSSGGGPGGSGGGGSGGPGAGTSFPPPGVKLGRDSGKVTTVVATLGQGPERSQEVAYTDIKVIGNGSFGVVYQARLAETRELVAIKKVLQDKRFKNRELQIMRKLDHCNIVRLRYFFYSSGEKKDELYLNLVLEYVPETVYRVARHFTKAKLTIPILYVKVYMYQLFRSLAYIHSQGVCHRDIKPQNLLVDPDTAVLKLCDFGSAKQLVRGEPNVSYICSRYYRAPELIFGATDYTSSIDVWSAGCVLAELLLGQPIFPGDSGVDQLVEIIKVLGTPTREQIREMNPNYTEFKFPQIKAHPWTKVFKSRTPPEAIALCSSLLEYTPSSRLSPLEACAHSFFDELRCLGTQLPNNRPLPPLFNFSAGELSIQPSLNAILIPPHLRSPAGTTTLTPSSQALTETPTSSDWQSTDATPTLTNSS

[13] = target: RAC-gamma serine/threonine-protein kinase (Homo sapiens, UniProt Q9Y243); test: Inhibition of AKT3
Chain of RAC-gamma serine/threonine-protein kinase (Q9Y243 whole entry): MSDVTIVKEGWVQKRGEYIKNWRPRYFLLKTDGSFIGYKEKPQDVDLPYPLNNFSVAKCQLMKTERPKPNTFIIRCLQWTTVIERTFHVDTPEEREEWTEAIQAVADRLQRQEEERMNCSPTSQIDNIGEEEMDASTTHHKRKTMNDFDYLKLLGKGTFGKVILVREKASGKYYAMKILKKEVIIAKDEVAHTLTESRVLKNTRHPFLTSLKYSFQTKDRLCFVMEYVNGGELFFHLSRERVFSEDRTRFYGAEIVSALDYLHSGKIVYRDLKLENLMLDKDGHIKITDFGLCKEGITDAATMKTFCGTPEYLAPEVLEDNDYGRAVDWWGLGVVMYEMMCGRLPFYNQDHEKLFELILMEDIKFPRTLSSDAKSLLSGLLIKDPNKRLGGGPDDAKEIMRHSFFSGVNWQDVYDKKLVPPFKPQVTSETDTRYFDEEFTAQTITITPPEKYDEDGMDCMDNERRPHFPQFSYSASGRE

[14] = tested on: Rattus norvegicus; test: Antihypertensive activity in spontaneously hypertensive rat assessed as reduction of blood pressure at 1 mg/kg, po after 2 hrs; format: functional
[15] = tested on: Aorta; test: Vasodilatory activity in Sprague-Dawley rat aorta assessed as reversal of KCl/phenylephrine-induced muscle contraction; format: functional, tissue-based
[16] = target: Rho-associated protein kinase 2 (Homo sapiens, UniProt O75116); test: Inhibition of human ROCK2
Chain of Rho-associated protein kinase 2 (O75116 whole entry): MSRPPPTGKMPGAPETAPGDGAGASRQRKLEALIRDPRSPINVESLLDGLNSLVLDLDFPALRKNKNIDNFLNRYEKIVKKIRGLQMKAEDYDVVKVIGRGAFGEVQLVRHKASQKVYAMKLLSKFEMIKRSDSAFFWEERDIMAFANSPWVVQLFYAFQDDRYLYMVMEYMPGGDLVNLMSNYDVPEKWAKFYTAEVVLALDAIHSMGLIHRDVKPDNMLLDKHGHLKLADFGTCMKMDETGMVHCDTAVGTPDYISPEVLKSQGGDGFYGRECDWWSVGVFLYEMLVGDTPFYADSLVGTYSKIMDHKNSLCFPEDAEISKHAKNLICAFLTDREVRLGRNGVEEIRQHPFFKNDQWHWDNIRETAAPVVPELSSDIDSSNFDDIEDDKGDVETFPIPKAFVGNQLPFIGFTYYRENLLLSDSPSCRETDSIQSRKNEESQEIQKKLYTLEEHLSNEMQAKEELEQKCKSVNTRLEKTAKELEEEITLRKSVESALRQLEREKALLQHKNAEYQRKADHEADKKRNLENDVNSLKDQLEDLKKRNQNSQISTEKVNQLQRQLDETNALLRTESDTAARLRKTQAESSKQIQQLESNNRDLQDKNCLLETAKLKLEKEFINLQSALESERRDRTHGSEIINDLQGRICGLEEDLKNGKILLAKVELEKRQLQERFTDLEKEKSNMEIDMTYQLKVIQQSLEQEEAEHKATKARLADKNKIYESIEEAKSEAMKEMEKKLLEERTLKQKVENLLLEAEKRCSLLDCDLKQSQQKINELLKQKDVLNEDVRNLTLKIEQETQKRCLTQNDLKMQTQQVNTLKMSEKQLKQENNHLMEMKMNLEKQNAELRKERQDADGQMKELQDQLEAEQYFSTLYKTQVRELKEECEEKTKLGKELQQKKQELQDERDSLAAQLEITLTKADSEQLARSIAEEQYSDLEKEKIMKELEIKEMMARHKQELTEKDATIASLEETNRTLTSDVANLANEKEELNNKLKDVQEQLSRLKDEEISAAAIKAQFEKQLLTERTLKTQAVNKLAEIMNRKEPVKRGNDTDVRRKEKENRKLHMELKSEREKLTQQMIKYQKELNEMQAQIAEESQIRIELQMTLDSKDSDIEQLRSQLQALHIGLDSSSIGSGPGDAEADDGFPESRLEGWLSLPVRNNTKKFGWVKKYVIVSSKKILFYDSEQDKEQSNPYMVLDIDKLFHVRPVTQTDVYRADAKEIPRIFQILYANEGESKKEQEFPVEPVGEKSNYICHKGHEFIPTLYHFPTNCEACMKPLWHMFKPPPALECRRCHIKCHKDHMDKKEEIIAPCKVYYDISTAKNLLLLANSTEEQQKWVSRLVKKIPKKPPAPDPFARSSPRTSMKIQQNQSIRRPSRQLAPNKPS

[17] = target: Rho-associated protein kinase 1 (Homo sapiens, UniProt Q13464); test: Inhibition of human recombinant N-terminal his-tagged ROCK1 (3-543) expressed in baculovirus infected Sf9 cells using Biotin-Ahx-AKRRLSSLRA-CONH2 substrate and [gamma-33P]ATP after 90 mins by scintillation proximity assay
Chain of Rho-associated protein kinase 1 (Q13464 whole entry): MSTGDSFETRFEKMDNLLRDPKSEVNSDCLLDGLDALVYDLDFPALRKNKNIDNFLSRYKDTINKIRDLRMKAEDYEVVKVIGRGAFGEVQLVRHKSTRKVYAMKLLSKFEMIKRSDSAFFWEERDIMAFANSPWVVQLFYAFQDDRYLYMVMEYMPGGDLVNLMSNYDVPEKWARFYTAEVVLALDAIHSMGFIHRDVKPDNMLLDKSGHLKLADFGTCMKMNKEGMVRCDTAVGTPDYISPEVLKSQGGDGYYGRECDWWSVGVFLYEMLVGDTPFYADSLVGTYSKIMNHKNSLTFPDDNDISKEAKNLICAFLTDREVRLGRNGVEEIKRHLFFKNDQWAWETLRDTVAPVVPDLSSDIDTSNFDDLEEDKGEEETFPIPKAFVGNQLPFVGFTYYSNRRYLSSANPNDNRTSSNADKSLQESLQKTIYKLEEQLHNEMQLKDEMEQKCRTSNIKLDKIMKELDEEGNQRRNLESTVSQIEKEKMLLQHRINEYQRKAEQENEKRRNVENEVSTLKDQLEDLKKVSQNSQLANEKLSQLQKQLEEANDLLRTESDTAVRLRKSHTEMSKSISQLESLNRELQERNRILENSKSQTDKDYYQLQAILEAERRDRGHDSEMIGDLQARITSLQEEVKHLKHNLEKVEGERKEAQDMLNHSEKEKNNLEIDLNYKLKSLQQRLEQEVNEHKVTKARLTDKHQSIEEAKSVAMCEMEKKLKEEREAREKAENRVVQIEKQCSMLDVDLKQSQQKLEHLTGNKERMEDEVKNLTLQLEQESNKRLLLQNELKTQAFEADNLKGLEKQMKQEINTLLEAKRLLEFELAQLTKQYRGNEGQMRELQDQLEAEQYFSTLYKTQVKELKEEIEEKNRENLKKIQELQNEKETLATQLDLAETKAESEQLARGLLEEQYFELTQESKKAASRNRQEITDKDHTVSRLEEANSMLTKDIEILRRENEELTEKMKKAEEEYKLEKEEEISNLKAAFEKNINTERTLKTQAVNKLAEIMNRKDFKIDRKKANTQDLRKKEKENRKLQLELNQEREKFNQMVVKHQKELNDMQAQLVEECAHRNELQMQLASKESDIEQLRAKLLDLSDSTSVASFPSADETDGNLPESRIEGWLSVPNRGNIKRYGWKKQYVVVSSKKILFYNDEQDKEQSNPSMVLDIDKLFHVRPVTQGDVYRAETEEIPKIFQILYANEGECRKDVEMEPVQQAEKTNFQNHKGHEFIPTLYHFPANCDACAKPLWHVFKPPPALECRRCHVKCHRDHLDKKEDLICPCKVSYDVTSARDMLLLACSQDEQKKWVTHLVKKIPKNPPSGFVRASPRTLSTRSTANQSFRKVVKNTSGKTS

[18] = tested on: primary macrophages (Homo sapiens); test: Antiinflammatory activity in human primary monocyte-derived macrophages assessed as inhibition of LPS-induced IL-6 mRNA expression at 10 uM treated 30 mins before LPS stimulation measured after 18 hrs by Northern blotting
[19] = target: Ribosomal protein S6 kinase alpha-5 (Homo sapiens, UniProt O75582); test: Inhibition of MSK1

IC50 [1] [nM] | IC50 [2] [nM] | IC50 [3] [nM] | IC50 [6] [nM] | IC50 [7] [nM] | IC50 [11] [nM] | IC50 [12] [nM] | IC50 [13] [nM] | IC50 [16] [nM] | IC50 [17] [nM] | Compound | Activity [8] | inhibition [18] | other results
> 10000 | 35 | 7000 | > 10000 | 324 | > 10000 | 9100 | 1290 | – | – | CCn1c(-c2nonc2N)nc2cncc(C(=O)N3CC[C@H](N)C3)c21 | Dose-dependent effect | – | Activity [4]: Toxic; IC50 [5]: 1950 nM; Activity [9]: 12 mmHg; Activity [10]: 40 mmHg; Activity [14]: 40 mmHg
– | – | – | – | – | – | – | – | – | – | C[C@@H](N)[C@H]1CC[C@H](C(=O)Nc2ccncc2)CC1 [Y-27632] | Dose-dependent effect | – | IC50 [15]: 1400 nM
– | – | – | – | – | – | – | – | < 10 | < 10 | CCn1c(-c2nonc2N)nc2cnccc21 | – | Active | –
> 10000 | 132 | 3500 | > 10000 | 955 | > 10000 | 1260 | 1510 | – | – | CCn1c(-c2nonc2N)nc2cnc(Oc3cccc(NC(=O)c4ccc(OCCN5CCOCC5)cc4)c3)cc21 [GSK-269962A] | Dose-dependent effect | – | IC50 [19]: 49 nM
– | – | – | – | – | – | – | – | < 10 | < 10 | CCn1c(-c2nonc2N)nc2cncc(-c3ccc(CN)cc3)c21 | – | Active | –
